The record followed here is ChEMBL document CHEMBL1136621 (Bioorg Med Chem Lett, 2003).

Series [1] has as its target T1, Dihydropyrimidine dehydrogenase [NADP(+)] (Homo sapiens, UniProt Q12882).
T1 sequence (Q12882 whole entry): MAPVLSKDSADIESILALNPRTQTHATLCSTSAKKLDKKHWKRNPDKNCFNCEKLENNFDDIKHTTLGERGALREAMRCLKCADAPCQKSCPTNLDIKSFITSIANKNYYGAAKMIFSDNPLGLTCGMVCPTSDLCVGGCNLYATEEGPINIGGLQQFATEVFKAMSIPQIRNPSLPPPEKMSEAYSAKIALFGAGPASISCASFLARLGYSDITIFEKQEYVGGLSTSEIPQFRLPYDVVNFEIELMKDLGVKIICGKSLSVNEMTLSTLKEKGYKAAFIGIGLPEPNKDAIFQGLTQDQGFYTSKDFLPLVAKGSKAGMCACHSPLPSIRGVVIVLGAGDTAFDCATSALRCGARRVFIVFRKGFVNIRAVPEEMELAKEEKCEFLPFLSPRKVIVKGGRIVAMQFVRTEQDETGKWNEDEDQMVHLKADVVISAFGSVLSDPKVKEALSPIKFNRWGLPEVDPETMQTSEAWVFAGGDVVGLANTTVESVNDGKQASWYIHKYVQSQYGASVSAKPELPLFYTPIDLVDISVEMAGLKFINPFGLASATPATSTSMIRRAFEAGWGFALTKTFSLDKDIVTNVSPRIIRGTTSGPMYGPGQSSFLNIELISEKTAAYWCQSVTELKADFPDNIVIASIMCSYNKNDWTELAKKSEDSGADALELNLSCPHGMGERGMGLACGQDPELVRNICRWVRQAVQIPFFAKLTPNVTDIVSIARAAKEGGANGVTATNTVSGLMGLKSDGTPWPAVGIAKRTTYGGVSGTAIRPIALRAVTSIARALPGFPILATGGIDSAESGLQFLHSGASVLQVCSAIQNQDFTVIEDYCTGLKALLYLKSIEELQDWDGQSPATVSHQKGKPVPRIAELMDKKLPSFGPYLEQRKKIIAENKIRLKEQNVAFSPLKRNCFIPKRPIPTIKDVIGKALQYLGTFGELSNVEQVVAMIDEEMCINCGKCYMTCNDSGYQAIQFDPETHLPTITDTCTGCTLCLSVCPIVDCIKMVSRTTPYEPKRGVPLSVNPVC
The series is described as follows: Inhibitory activity against dihydropyrimidine dehydrogenase (DPD).

Series [2] addresses T2, Thymidine phosphorylase (Homo sapiens) (UniProt P19971).
T2 sequence (whole entry): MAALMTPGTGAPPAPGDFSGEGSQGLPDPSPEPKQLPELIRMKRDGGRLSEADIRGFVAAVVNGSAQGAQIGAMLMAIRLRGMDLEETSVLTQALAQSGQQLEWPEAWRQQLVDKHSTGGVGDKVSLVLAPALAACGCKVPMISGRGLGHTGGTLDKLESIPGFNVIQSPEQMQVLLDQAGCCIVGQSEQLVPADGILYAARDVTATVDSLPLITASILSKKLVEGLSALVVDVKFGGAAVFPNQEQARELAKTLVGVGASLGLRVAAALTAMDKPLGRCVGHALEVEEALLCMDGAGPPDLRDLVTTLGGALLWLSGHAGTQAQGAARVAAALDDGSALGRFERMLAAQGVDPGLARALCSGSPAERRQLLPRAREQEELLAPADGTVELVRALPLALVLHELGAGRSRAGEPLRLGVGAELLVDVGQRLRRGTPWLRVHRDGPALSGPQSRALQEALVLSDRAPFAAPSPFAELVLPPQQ
The series is described as follows: Susceptibility to thymidine phosphorylase (ThdPase) at a substrate concentration of 1.0 mM.

The target in series [3] is T3, Cocaine esterase (Homo sapiens, UniProt O00748).
T3 sequence (O00748 whole entry): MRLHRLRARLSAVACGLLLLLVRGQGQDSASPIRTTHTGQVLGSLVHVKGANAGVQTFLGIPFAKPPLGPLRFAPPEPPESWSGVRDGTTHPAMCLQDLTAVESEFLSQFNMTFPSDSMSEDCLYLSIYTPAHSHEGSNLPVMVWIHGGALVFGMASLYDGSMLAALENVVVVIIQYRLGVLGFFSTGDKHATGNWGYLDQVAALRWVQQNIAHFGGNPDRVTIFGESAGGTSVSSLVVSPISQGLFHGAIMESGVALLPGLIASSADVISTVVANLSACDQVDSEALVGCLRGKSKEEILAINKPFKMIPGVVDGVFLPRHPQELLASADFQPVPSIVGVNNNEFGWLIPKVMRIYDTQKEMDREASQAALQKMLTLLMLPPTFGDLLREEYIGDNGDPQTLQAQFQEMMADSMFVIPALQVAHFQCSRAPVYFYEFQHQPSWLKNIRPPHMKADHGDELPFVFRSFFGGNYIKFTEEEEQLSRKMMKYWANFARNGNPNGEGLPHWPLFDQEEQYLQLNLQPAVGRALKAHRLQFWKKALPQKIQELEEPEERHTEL
Briefly: Susceptibility to carboxylesterase in human intestine at a concentration 2.5 mM. To be noted: 2500 µM. It counts as tissue-based. In outline: (§1)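 Crude enzyme extracts from human liver and intestine; substrate at 2.5 mM. Conversion rate expressed as nmol/mg protein/h. L/I is the ratio of the liver rate to the intestine rate.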

Series [4] deals with T3, Cocaine esterase. The series is described as follows: Susceptibility to carboxylesterase in human liver at a concentration 2.5 mM. It counts as tissue-based. To be noted: 2500 µM. The procedure, abridged: as §1
For series [5], the system named is carboxylesterase (Homo sapiens). The series is described as follows: Relative susceptibility to human carboxylesterase in liver and intestine (L/I ratio).
The target of series [6] is Cytidine deaminase (Homo sapiens) (UniProt P32320). The series is described as follows: Susceptibility to Cyd deaminase at a substrate concentration of 2.0 mM.
Sequence of Cytidine deaminase (Homo sapiens) (P32320 whole entry): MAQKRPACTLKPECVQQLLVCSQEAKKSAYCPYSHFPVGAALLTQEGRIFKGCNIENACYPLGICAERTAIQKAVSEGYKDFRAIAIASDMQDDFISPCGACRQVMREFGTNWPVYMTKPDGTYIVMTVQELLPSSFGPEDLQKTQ
Series [7] relates to Mus musculus. Briefly: Tumour concentration of 5-FU in HT-3 (human cervical cancer) xenograft mice at 1.38 mg/kg oral dose co-administered with 135 mg/kg Capecitabine. It counts as functional. A general note: Xenograft models place foreign cells or tissue in a host animal.
Series [8] is described as follows: Ratio of tumor and plasma 5-FU concentration in HT-3 (human cervical cancer) xenograft mice on co-administration with Capecitabine. It counts as functional.
Series [9] deals with Lung carcinoma cell line. The series is described as follows: Antitumor activity in human lung carcinoma. It counts as functional.
The test system of series [10] is Mus musculus. Briefly: Plasma concentration of 5-FU in HT-3 (human cervical cancer) xenograft mice at 135 mg/kg oral dose. It counts as functional, organism-based. Set-up: dose 135 mg/kg.
Series [11] deals with Mus musculus. Briefly: Tumour concentration of 5-FU in HT-3 (human cervical cancer) xenograft mice at 135 mg/kg oral dose. It counts as functional.
The nature of series [12]: Stability at pH 2.0-7.4 determined 2 hours after treatment. It counts as physicochemical. To be noted: buffer, read-out: Stability. The procedure, abridged:
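Compound held in aqueous solution at pH 2.0–7.4 for 2 h at 37 °C. Stability reported as the percentage of compound remaining.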

A short description of series [13]: Stability in serum determined 1 hour after treatment. It counts as ADME, cell-free. The conditions noted are these: read-out: Stability. In outline: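 Compound incubated in serum; stability reported as the percentage remaining after 1 h.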
For series [14], the species on record is Homo sapiens. The series is described as follows: Susceptibility to human liver enzyme at a concentration 2.5 mM. It is filed as functional. The procedure, abridged:
as §1

Series [15] is filed under the species Homo sapiens. The series is described as follows: Susceptibility to human intestine enzyme at a concentration 2.5 mM. It is filed as functional. The procedure, abridged:
as §1

Series [16] concerns Mus musculus. Briefly: Plasma concentration of 5-FU in HT-3 (human cervical cancer) xenograft mice at 33.7 mg/kg oral dose co-administered with 135 mg/kg Capecitabine. It counts as functional, organism-based.
Series [17] relates to Mus musculus. The series is described as follows: Tumour concentration of 5-FU in HT-3 (human cervical cancer) xenograft mice at 33.7 mg/kg oral dose co-administered with 135 mg/kg Capecitabine. It counts as functional.

Usually IC50 stands for the concentration at which inhibition is half-maximal. High values mean weaker potency in that assay, low ones greater potency in that assay. For the compound `C#Cc1c[nH]c(=O)[nH]c1=O`, the concentration for half-maximal inhibition (IC50) in series [1] was determined as 14 nM. For `C#Cc1cn([C@@H]2O[C@H](C)C(O)[C@H]2O)c(=O)[nH]c1=O` (single isomer, unassigned), the Relative susceptibility in series [2] was 5. In series [2], `C[C@H]1O[C@@H](n2cc(I)c(=O)[nH]c2=O)[C@H](O)C1O` (single isomer, unassigned) gave a Relative susceptibility of 2.3. Take `CCCCCOC(=O)Nc1nc(=O)n([C@@H]2O[C@H](C)[C@@H](O)[C@H]2O)cc1I`: the Susceptibility is 18 nmol/mg protein/h in [3] and 90 nmol/mg protein/h in series [4]. Further, the Susceptibilty Ratio (Liver/Intestine) in series [5] worked out at 5.

`C[C@H]1O[C@@H](n2cc(/C=C/c3ccccc3)c(=O)[nH]c2=O)[C@H](O)C1O` (single isomer, unassigned): the Relative susceptibility in series [2] was below 0.01. For the compound `O=c1[nH]cc(I)c(=O)[nH]1`, inhibition in series [1] was half-maximal at 220 nM (IC50). With `C[C@H]1O[C@@H](n2cc(F)c(N)nc2=O)[C@H](O)[C@@H]1O`, the Relative susceptibility in series [6] came to 1. In turn, `C[C@H]1O[C@@H](n2cc(C#N)c(=O)[nH]c2=O)[C@H](O)C1O` (single isomer, unassigned) had a Relative susceptibility in series [2] below 0.01. In [1], `C=Cc1cnc(O)nc1O` gave an IC50 of 89 nM. Also, in series [7], the “Tumour_[5-FU]” value came to 12 nmol/g. Also, the Ratio_tumour/plasma in [8] came out at 3.8. `C#Cc1cn([C@@H]2O[C@H](C)[C@@H](O)[C@H]2O)c(=O)nc1N` yielded a Relative susceptibility in series [6] of 0.034. For `C=Cc1cn([C@@H]2O[C@H](C)C(O)[C@H]2O)c(=O)[nH]c1=O` (single isomer, unassigned), the Relative susceptibility in [2] worked out at 0.2.

On to `CCCCCOC(=O)Nc1nc(=O)n([C@@H]2O[C@H](C)[C@@H](O)[C@H]2O)cc1F` [CAPECITABINE], for which the Susceptibility in series [3] amounted to 5.3 nmol/mg protein/h; in series [4] it was 79 nmol/mg protein/h. In series [9], this compound came in with an Activity of 377 mg/kg. The compound further had a Plasma [5-FU] in [10] of 0.62 nmol/mL. In addition, the “Tumour_[5-FU]” value in series [11] is 3.5 nmol/g. Compound `Oc1ncc(/C=C/c2ccccc2)c(O)n1` had an IC50 in series [1] of 43 nM. The same measure, in the same setting: with `N#Cc1c[nH]c(=O)[nH]c1=O` the figure was 200 nM. Consider `C=Cc1cn([C@@H]2O[C@H](C)[C@@H](OC(C)=O)[C@H]2OC(C)=O)c(=O)nc1N`, for which the remaining at 2 h in series [12] was determined as 100%. For the same compound, in series [13], the remaining at 1 h amounted to 61%. Besides, the Susceptibility in series [14] was 130 nmol/mg protein/h; in series [15], 28 nmol/mg protein/h. Moreover, the Plasma [5-FU] in [16] is 1 nmol/mL. For the same compound, the “Tumour_[5-FU]” value in series [17] is reported as 13 nmol/g. In addition, the Ratio_tumour/plasma in series [8] was 13. Regarding `C[C@H]1O[C@@H](n2cc(F)c(=O)[nH]c2=O)[C@H](O)C1O` (single isomer, unassigned), the Relative susceptibility in series [2] worked out at 1. Compound `O=c1[nH]cc(Cc2cccc(OCc3ccccc3)c2)c(=O)[nH]1` returned a 50% inhibitory concentration (IC50) in [1] of 97 nM.

In series [6], `C=Cc1cn([C@@H]2O[C@H](C)[C@@H](O)[C@H]2O)c(=O)nc1N` yielded a Relative susceptibility of 0.14. For `C[C@H]1O[C@@H](n2cc(Cc3cccc(OCc4ccccc4)c3)c(=O)[nH]c2=O)[C@H](O)C1O` (single isomer, unassigned), in series [2], the Relative susceptibility was below 0.01.

For the compound `C=Cc1cn([C@@H]2O[C@H](C)[C@@H](O)[C@H]2O)c(=O)nc1NC(=O)OCCCCC`, the Susceptibility is below 5 nmol/mg protein/h in [3] and 110 nmol/mg protein/h in series [4]. Also, the Susceptibilty Ratio (Liver/Intestine) in [5] is above 22. As to `C[C@H]1O[C@@H](n2cc(I)c(N)nc2=O)[C@H](O)[C@@H]1O`, in [6], the Relative susceptibility is 0.33.
